56 compounds from ChEMBL document CHEMBL1154032, “Substituted pyrimidines as cannabinoid CB1 receptor ligands” (Bioorg Med Chem Lett, 2009) can be followed below.

The structures appear in SMILES notation. pIC50: −log10 of the molar value.

Sequence of Cannabinoid receptor 2 (P34972 whole entry): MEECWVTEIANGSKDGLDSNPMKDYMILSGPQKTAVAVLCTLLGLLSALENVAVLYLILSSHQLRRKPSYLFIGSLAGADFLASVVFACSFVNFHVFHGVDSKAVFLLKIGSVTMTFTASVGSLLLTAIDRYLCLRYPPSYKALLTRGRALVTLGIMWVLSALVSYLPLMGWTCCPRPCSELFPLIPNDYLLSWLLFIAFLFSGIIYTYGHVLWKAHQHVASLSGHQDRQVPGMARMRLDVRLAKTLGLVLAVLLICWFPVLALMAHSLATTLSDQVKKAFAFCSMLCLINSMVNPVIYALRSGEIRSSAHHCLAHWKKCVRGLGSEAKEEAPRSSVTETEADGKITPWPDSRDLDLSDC

The target in the first assay is Cannabinoid receptor 2 (Homo sapiens, UniProt P34972). Put plainly: Displacement of [3H]WIN-55212-2 from human recombinant CB2 receptor expressed in CHOK1 cells by liquid scintillation spectrometry. Type of assay: cell-based, CHO-K1. A digest of the protocol:
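Membranes from CHO K-1 cells transfected with human CB2, prepared as for brain tissue (TME buffer pH 7.4, 48,000g spin). About 10 µg membrane incubated with 3 nM [3H]WIN55,212-2 and graded ligand concentrations in TME with 0.5% fatty-acid-free BSA, 1 h at 30 °C. Filtered over PEI-soaked GF/B, washed five times ice-cold. IC50 from nonlinear regression, triplicate.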
Background: Displacement assays read how much labelled ligand stays bound in the presence of the test substance.
The term pIC50 denotes the negative decadic logarithm of the IC50, by convention in mol/L. In the case of `CCCCNc1cc(N[C@@H](C)[C@@H](Cc2ccc(Cl)cc2)c2cccc(Br)c2)ncn1`, the pIC50 is 5.53.

The target in a further assay is Cannabinoid receptor 1 (Rattus norvegicus, UniProt P20272). Put plainly: Displacement of [3H]CP-55940 from cannabinoid CB1 receptor in Sprague-Dawley rat cerebellar membrane by liquid scintillation spectrometry. On the set-up: species or system Cerebellum. A digest of the protocol: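 About 10 µg membrane incubated with 3 nM [3H]CP55,940, graded ligand concentrations, TME with 0.5% fatty-acid-free BSA, 1 h at 30 °C. PEI-soaked GF/B filtration, five ice-cold washes. IC50 by nonlinear regression, triplicate.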
Sequence of Cannabinoid receptor 1 (P20272 whole entry): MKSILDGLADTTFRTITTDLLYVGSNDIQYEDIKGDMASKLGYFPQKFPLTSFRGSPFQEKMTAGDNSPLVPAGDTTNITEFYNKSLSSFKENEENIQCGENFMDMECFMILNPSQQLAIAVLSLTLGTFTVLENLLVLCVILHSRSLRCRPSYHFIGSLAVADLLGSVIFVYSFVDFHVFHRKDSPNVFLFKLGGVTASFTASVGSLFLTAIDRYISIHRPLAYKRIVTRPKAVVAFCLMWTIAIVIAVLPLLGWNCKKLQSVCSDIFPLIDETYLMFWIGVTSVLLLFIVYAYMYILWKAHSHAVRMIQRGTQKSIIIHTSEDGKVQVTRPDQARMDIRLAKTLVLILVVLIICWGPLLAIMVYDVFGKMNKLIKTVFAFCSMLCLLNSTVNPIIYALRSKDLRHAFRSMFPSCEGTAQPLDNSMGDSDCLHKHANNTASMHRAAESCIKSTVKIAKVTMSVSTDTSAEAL
Consider `CC[C@H](Nc1cc(NC2CCCCC2)ncn1)[C@@H](Cc1ccc(Cl)cc1)c1cccc(Br)c1`, for which the pIC50 was 6.24.

For `CSc1nc(NC2CCCCC2)cc(N[C@@H](C)[C@@H](Cc2ccc(Cl)cc2)c2cccc(Br)c2)n1`, the pIC50 is 7.24.

Take `C[C@H](Nc1cc(N2CCCCC2)ncn1)[C@@H](Cc1ccc(Cl)cc1)c1cccc(Br)c1`: the pIC50 was 7.68.

In turn, `CC1CCN(c2cc(N[C@@H](C)[C@@H](Cc3ccc(Cl)cc3)c3cccc(Br)c3)ncn2)CC1` gave a pIC50 of 7.12.

`C[C@H](Nc1cc(Nc2ccc(F)cc2)ncn1)[C@@H](Cc1ccc(Cl)cc1)c1cccc(Br)c1` showed a pIC50 of 7.01.

Take `C[C@H](Nc1cc(N2CCCC2)ncn1)[C@@H](Cc1ccc(Cl)cc1)c1cccc(Br)c1`: the pIC50 was 6.94.

Consider `Cc1nc(NC2CCCCCC2)cc(N[C@@H](C)[C@@H](Cc2ccc(Cl)cc2)c2cccc(Br)c2)n1`, for which the pIC50 was 7.18.

For the compound `CCCNc1cc(N[C@@H](C)[C@@H](Cc2ccc(Cl)cc2)c2cccc(Br)c2)ncn1`, the pIC50 is 7.32.

As for `Cc1nc(N[C@@H](C)[C@@H](Cc2ccc(Cl)cc2)c2cccc(Br)c2)cc(N(C)C)n1`, the pIC50 was 6.89.

`CSc1nc(NC2CCCCCC2)cc(N[C@@H](C)[C@@H](Cc2ccc(Cl)cc2)c2cccc(Br)c2)n1`: the pIC50 is 7.48.

Compound `C[C@H](Nc1cc(OCC2CCCCC2)ncn1)[C@@H](Cc1ccc(Cl)cc1)c1cccc(Br)c1` gave a pIC50 of 6.87.

Take `CC[C@H](Nc1cc(NC2CCCC2)ncn1)[C@@H](Cc1ccc(Cl)cc1)c1cccc(Br)c1`: the pIC50 was 7.20.

Take `C[C@H](Nc1cc(NC2CCCCC2)nc(C(F)(F)F)n1)[C@@H](Cc1ccc(Cl)cc1)c1cccc(Br)c1`: the pIC50 was 7.65.

Turning to `CCCCNc1cc(N[C@@H](C)[C@@H](Cc2ccc(Cl)cc2)c2cccc(Br)c2)nc(C(F)(F)F)n1`, the pIC50 is 7.36.

`CCCCOc1cc(N[C@@H](C)[C@@H](Cc2ccc(Cl)cc2)c2cccc(Br)c2)ncn1` gave a pIC50 of 7.12.

In the case of `Clc1ccc(C[C@H](CNc2cc(N3CCCCC3)ncn2)c2cccc(Br)c2)cc1`, the pIC50 was 7.15.

With `Cc1nc(NC2CCCC2)cc(N[C@@H](C)[C@@H](Cc2ccc(Cl)cc2)c2cccc(Br)c2)n1`, the pIC50 was 7.01.

`Cc1nc(NCc2ccc(C(F)(F)F)cc2)cc(N[C@@H](C)[C@@H](Cc2ccc(Cl)cc2)c2cccc(Br)c2)n1` gave a pIC50 of 6.80.

As for `CC[C@H](Nc1cc(N2CCCCC2)ncn1)[C@@H](Cc1ccc(Cl)cc1)c1cccc(Br)c1`, the pIC50 was 6.55.

Take `C[C@H](Nc1cc(C2CCCCC2)ncn1)[C@@H](Cc1ccc(Cl)cc1)c1cccc(Br)c1`: the pIC50 is 7.20.

Compound `C[C@H](Nc1cc(N2CCCCCC2)ncn1)[C@@H](Cc1ccc(Cl)cc1)c1cccc(Br)c1` gave a pIC50 of 7.03.

In turn, `C[C@H](Nc1cc(C2CCCC2)ncn1)[C@@H](Cc1ccc(Cl)cc1)c1cccc(Br)c1` had a pIC50 of 7.40.

`CCCCNc1cc(N[C@@H](C)[C@@H](Cc2ccc(Cl)cc2)c2cccc(Br)c2)nc(C)n1`: the pIC50 was 7.09.

For `C[C@H](Nc1cc(NC2CCCCC2)ncn1)[C@@H](Cc1ccc(Cl)cc1)c1cccc(Br)c1`, the pIC50 was 7.56.

For `CCCCCCOc1cc(N[C@@H](C)[C@@H](Cc2ccc(Cl)cc2)c2cccc(Br)c2)ncn1`, the pIC50 was 6.87.

For `C[C@H](Nc1cc(N2CCC(C(F)(F)F)CC2)ncn1)[C@@H](Cc1ccc(Cl)cc1)c1cccc(Br)c1`, the pIC50 is 7.12.

In turn, `CSc1nc(N[C@@H](C)[C@@H](Cc2ccc(Cl)cc2)c2cccc(Br)c2)cc(N2CCCCC2)n1` showed a pIC50 of 6.96.

`CC1CC(C)CN(c2cc(N[C@@H](C)[C@@H](Cc3ccc(Cl)cc3)c3cccc(Br)c3)ncn2)C1` (some centres not stated) had a pIC50 of 6.55.

Turning to `CCCCNc1cc(N[C@@H](C)[C@@H](Cc2ccc(Cl)cc2)c2cccc(Br)c2)ncn1`, the pIC50 was 7.79.

Consider `Cc1nc(NC2CCCCC2)cc(N[C@@H](C)[C@@H](Cc2ccc(Cl)cc2)c2cccc(Br)c2)n1`, for which the pIC50 is 7.66.

On to `CCCCc1cc(N[C@@H](C)[C@@H](Cc2ccc(Cl)cc2)c2cccc(Br)c2)ncn1`, for which the pIC50 was 7.13.

Compound `CC(C)CCNc1cc(N[C@@H](C)[C@@H](Cc2ccc(Cl)cc2)c2cccc(Br)c2)ncn1` had a pIC50 of 6.95.

The compound `C[C@H](Nc1cc(NCC2CCCCC2)ncn1)[C@@H](Cc1ccc(Cl)cc1)c1cccc(Br)c1` gave a pIC50 of 7.15.

`Clc1ccc(C[C@H](CNc2cc(NC3CCCCCC3)ncn2)c2cccc(Br)c2)cc1`: the pIC50 was 5.81.

Compound `C[C@H](Nc1cc(OC2CCCCC2)ncn1)[C@@H](Cc1ccc(Cl)cc1)c1cccc(Br)c1` showed a pIC50 of 7.02.

With `C[C@H](Nc1cc(NCC2CCCO2)ncn1)[C@@H](Cc1ccc(Cl)cc1)c1cccc(Br)c1` (some centres not stated), the negative logarithm of the IC50 (pIC50) is 6.94.

The compound `CCCCCNc1cc(N[C@@H](C)[C@@H](Cc2ccc(Cl)cc2)c2cccc(Br)c2)nc(C(F)(F)F)n1` gave a pIC50 of 7.23.

For the compound `C[C@H](Nc1cc(NC2CCCCCC2)ncn1)[C@@H](Cc1ccc(Cl)cc1)c1cccc(Br)c1`, the pIC50 was 7.34.

As to `C[C@H](Nc1cc(N2CCOCC2)ncn1)[C@@H](Cc1ccc(Cl)cc1)c1cccc(Br)c1`, the pIC50 was 7.16.

In the case of `Cc1nc(N[C@@H](C)[C@@H](Cc2ccc(Cl)cc2)c2cccc(Br)c2)cc(N2CCCCC2)n1`, the pIC50 was 7.54.

For `C[C@H](Nc1cc(NC2CCCC2)ncn1)[C@@H](Cc1ccc(Cl)cc1)c1cccc(Br)c1`, the pIC50 is 7.61.

The compound `CCCCCCNc1cc(N[C@@H](C)[C@@H](Cc2ccc(Cl)cc2)c2cccc(Br)c2)ncn1` showed a pIC50 of 6.47.

Turning to `CC[C@H](Nc1cc(NC2CCCCCC2)ncn1)[C@@H](Cc1ccc(Cl)cc1)c1cccc(Br)c1`, the pIC50 is 6.20.

Regarding `CCN(C)c1cc(N[C@@H](C)[C@@H](Cc2ccc(Cl)cc2)c2cccc(Br)c2)ncn1`, the pIC50 was 6.97.

`C[C@H](Nc1cc(NC2CCCCCC2)nc(C(F)(F)F)n1)[C@@H](Cc1ccc(Cl)cc1)c1cccc(Br)c1` gave a pIC50 of 7.41.

`CCCCC(CC)CNc1cc(N[C@@H](C)[C@@H](Cc2ccc(Cl)cc2)c2cccc(Br)c2)ncn1` (some centres not stated) had a pIC50 of 6.99.

Regarding `CCCCNc1cc(N[C@@H](C)[C@@H](Cc2ccc(Cl)cc2)c2cccc(Br)c2)nc(SC)n1`, the pIC50 was 7.16.

`CCCCCNc1cc(N[C@@H](C)[C@@H](Cc2ccc(Cl)cc2)c2cccc(Br)c2)ncn1` showed a pIC50 of 6.71.

For `CCC(CC)Nc1cc(N[C@@H](C)[C@@H](Cc2ccc(Cl)cc2)c2cccc(Br)c2)ncn1`, the pIC50 was 7.03.

In turn, `C[C@H](Nc1cc(NCc2ccccn2)ncn1)[C@@H](Cc1ccc(Cl)cc1)c1cccc(Br)c1` had a pIC50 of 6.58.

`CCCCCOc1cc(N[C@@H](C)[C@@H](Cc2ccc(Cl)cc2)c2cccc(Br)c2)ncn1` gave a pIC50 of 6.69.

In turn, `C[C@H](Nc1cc(Nc2ccccc2)ncn1)[C@@H](Cc1ccc(Cl)cc1)c1cccc(Br)c1` had a pIC50 of 7.17.

In turn, `COc1cc(N[C@@H](C)[C@@H](Cc2ccc(Cl)cc2)c2cccc(Br)c2)ncn1` had a negative logarithm of the IC50 (pIC50) of 6.87.

For `CC(C)CNc1cc(N[C@@H](C)[C@@H](Cc2ccc(Cl)cc2)c2cccc(Br)c2)ncn1`, the pIC50 was 6.81.

`C[C@H](Nc1cc(N2CCCCC2)nc(C(F)(F)F)n1)[C@@H](Cc1ccc(Cl)cc1)c1cccc(Br)c1` gave a pIC50 of 6.71.

On to `C[C@H](Nc1cc(NCc2ccccc2)ncn1)[C@@H](Cc1ccc(Cl)cc1)c1cccc(Br)c1`, for which the pIC50 is 6.71.
